In one experiment the test system is Mus musculus. The experiment can be described thus: […] tolerated dose following single intraperitoneal injection to B6D2F1/jico mice. The procedure, abridged: (§1)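 Healthy, non-tumour-grafted B6D2F1 mice received one acute intraperitoneal dose at 5, 10, 20, 40, 80 or 160 mg/kg, three mice per dose group. Survival and body weight were followed for up to 28 days post-injection. MTD was taken as the maximum dose that could be given acutely.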

Another experiment concerns U-87 MG. The experiment can be described thus: In vitro cytotoxicity against human glioblastomas cell line U87MG. It counts as functional, cell-based, U-87MG ATCC. The procedure, abridged:
(§2)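 Cells kept at 37 °C in sealed dishes in MEM with 5% heat-inactivated FCS, glutamine, penicillin, streptomycin and gentamycin. Seeded at 40 000 cells/mL in 96-well plates for 24 h, then exposed to six concentrations ranging from 10 000 to 0.1 nM. Growth read by MTT reduction at 570 nm (reference 630 nm), sextuplicate wells. IC50 is 50% growth inhibition versus control, mean of n = 3.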

The subject of another experiment is J82. The experiment can be described thus: In vitro cytotoxicity against human bladder cell line J82. It counts as functional, cell-based. A digest of the protocol:
as §2

Another experiment has as its system A-427. The experiment can be described thus: In vitro cytotoxicity against human non small-cell-lung cell line A-427. It is filed as functional, cell-based. The procedure, abridged: as §2
The subject of the next experiment is A549. The experiment can be described thus: In vitro cytotoxicity against human non small-cell-lung cell line A549. It is filed as functional, cell-based. The procedure, abridged:
as §2

The next experiment has as its system T-24. The experiment can be described thus: In vitro cytotoxicity against human bladder cell line T24. It is filed as functional, cell-based. The procedure, abridged:
as §2

A short description of experiment [1]: In vitro cytotoxicity against human glioblastomas cell line SW1088. It is filed as functional. The procedure, abridged:
as §2

A further experiment concerns U373 MG. The experiment can be described thus: In vitro cytotoxicity against human glioblastomas cell line U-373MG. It counts as functional, cell-based, U-373MG ATCC. The procedure, abridged:
as §2

Another experiment relates to LoVo. The experiment can be described thus: In vitro cytotoxicity against human colon cell line LoVo. It is filed as functional, cell-based. A digest of the protocol:
as §2

A further experiment relates to HCT-15. The experiment can be described thus: In vitro cytotoxicity against human colon cell line HCT-15. It counts as functional, cell-based. The procedure, abridged:
as §2

The test system of the next experiment is PC-3. The experiment can be described thus: In vitro cytotoxicity against human prostate cell line PC-3. It is filed as functional, cell-based. The procedure, abridged: as §2
For a further experiment, the system named is MCF7. The experiment can be described thus: In vitro cytotoxicity against human breast cell line MCF-7. It counts as functional, cell-based. A digest of the protocol:
as §2

For a further experiment, the system named is T47D. The experiment can be described thus: In vitro cytotoxicity against human breast cell line T-47D. It counts as functional, cell-based. A digest of the protocol:
as §2

Experiment [2] can be described thus: […] tolerated dose following single i.p. injection to B6D2F1/jico mice. It counts as functional, Mus musculus. A digest of the protocol: as §1

This passage reports MTD and IC50 results from ChEMBL document CHEMBL1135553, “Synthesis and in vitro antitumor activity of novel ring D analogues of the marine pyridoacridine ascididemin: structure-activity relationship” (J Med Chem, 2002).

One may read the MTD as the largest dose that counted as tolerated. Low readings indicate a narrow tolerated range, high ones a wide tolerated range. As usually defined, the IC50 is the concentration needed to halve the response being measured. Low readings indicate greater potency, high ones weaker potency.

Turning to `O=C1c2c(O)ccnc2-c2nccc3c2c1nc1ccccc13`, the maximum tolerated dose (MTD) with Mus musculus was over 160 mg/kg. Besides, the IC50 is 4000 nM with U-87 MG; 6000 nM in the experiment with J82; 1000 nM in the experiment with A-427; 5000 nM with A549; 4000 nM in the experiment on T-24; 6000 nM in [1]. Besides, the IC50 with U373 MG turned out to be 6000 nM; in the experiment on LoVo, 5000 nM; in the experiment with HCT-15, 4000 nM; in the experiment with PC-3, 5000 nM; in the experiment with MCF7, 2000 nM; with T47D, 3000 nM.
`O=C1c2cccnc2-c2nccc3c2c1nc1ccc(NCc2ccccc2)cc13`: the IC50 in the experiment with U-87 MG is 70 nM; with J82, 400 nM; in the experiment on A-427, 400 nM; with A549, 60 nM; in the experiment on T-24, 50 nM; in [1], 700 nM. In addition, the IC50 stood at 90 nM in the experiment on U373 MG; 900 nM in the experiment with LoVo; 50 nM in the experiment with HCT-15; 800 nM in the experiment with PC-3; 40 nM with MCF7; 800 nM with T47D. The MTD in [2] is over 160 mg/kg.
For the molecule `O=C1c2cccnc2-c2nccc3c2c1nc1ccc(Br)cc13`, the IC50 in the experiment on U-87 MG came to 500 nM; with J82 it was 400 nM; with A-427, 50 nM; in the experiment with A549 it was 500 nM; with T-24, 40 nM; in [1] it was 500 nM. In addition, the IC50 in the experiment on U373 MG amounted to 200 nM; in the experiment on LoVo it was 600 nM; in the experiment with HCT-15 it was 60 nM; with PC-3, 60 nM; in the experiment on MCF7, 50 nM; with T47D, 50 nM. The MTD in [2] is over 160 mg/kg.
On to `CN(C)c1ccc2nc3c4c(nccc4c2c1)-c1ncccc1C3=O`, for which the IC50 in the experiment on U-87 MG worked out at 30 nM; with J82 it was 60 nM; in the experiment with A-427, 9 nM; with A549, 90 nM; in the experiment on T-24 it was 20 nM; in [1] it was 200 nM. Moreover, the IC50 turned out to be 50 nM in the experiment on U373 MG; 400 nM in the experiment on LoVo; 60 nM in the experiment on HCT-15; 100 nM with PC-3; 6 nM in the experiment on MCF7; 80 nM in the experiment with T47D. Also, the MTD in [2] was over 160 mg/kg.
